ChEMBL document CHEMBL4118021, “Studies of TAK1-centered polypharmacology with novel covalent TAK1 inhibitors” (Bioorg Med Chem, 2017)
The source made the active and inactive calls. No cut-off for these calls is given here.

Key:
[1] = target: T1, Mitogen-activated protein kinase kinase kinase 7 (Homo sapiens) (UniProt O43318); conditions: 0.6 uM
T1 sequence (whole entry): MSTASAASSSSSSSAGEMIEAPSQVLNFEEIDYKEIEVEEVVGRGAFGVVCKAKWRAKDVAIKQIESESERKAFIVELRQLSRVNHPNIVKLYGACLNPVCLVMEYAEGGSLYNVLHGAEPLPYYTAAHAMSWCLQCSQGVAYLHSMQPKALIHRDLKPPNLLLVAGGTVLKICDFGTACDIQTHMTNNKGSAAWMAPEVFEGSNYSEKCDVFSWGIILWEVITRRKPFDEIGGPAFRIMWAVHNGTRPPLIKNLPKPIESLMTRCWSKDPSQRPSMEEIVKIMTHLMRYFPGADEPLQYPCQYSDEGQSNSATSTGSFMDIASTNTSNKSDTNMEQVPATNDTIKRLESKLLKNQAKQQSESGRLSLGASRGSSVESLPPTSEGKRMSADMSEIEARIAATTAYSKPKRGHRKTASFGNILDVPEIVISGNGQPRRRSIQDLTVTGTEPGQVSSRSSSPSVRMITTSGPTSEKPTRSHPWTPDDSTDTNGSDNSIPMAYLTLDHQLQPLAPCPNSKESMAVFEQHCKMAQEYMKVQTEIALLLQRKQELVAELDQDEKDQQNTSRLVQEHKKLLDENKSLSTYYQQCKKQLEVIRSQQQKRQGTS

[2] = target: T1, Mitogen-activated protein kinase kinase kinase 7 (Homo sapiens); conditions: 0.6 uM; remark: listed apart in the source
[3] = target: T1, Mitogen-activated protein kinase kinase kinase 7 (Homo sapiens); conditions: NCI-H358, 1 uM
[4] = target: Mitogen-activated protein kinase 1 (Homo sapiens) (UniProt P28482); assay: Inhibition of Erk2 in human SKCO1 cells at 1 uM after 4 hrs using biotin labeled DLKPSNLLLNTTCDLK probe by mass-spectrometric analysis relative to control; format: cell-based
[5] = target: Mitogen-activated protein kinase 9 (Homo sapiens) (UniProt P45984); assay: Inhibition of JNK2 in human SKCO1 cells at 1 uM after 4 hrs using biotin labeled DLKPSNIVVK probe by mass-spectrometric analysis relative to control; format: cell-based
[6] = test system: MOLM-14; assay: Antiproliferative activity against human MOLM14 cells harboring FLT3-ITD mutant at […] to […] nM after 72 hrs by CellTiter-Glo assay; format: functional, cell-based
[7] = test system: U-937; assay: Antiproliferative activity against human U937 cells at […] to […] nM after 72 hrs by CellTiter-Glo assay; format: functional, cell-based
[8] = target: T1, Mitogen-activated protein kinase kinase kinase 7 (Homo sapiens); conditions: 0.6 uM; remark: listed apart in the source
[9] = target: Tyrosine-protein kinase Lck (Homo sapiens) (UniProt P06239); assay: Inhibition of LCK in human SKCO1 cells at 1 uM after 4 hrs using biotin labeled EGAKFPIKWTAPEAINYGTFTIK probe by mass-spectrometric analysis relative to control; format: cell-based
[10] = target: Tyrosine-protein kinase SYK (Homo sapiens) (UniProt P43405); assay: Inhibition of SYK in human SKCO1 cells at 1 uM after 4 hrs using biotin labeled ISDFGLSKALR probe by mass-spectrometric analysis relative to control; format: cell-based
Procedure, shortened: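 Live SK-CO-1 cells exposed to compound at 1 μM or DMSO for 4 h (KiNativ). Lysates then labeled with lysine-reactive ATP/ADP-biotin probe, and probe-labeled kinase peptides quantified by mass spectrometry. Percent inhibition of probe-dependent recovery calculated relative to DMSO-treated cells.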

[11] = target: Phosphatidylinositol 3-kinase catalytic subunit type 3 (Homo sapiens) (UniProt Q8NEB9); assay: Inhibition of PIK3C3 in human SKCO1 cells at 1 uM after 4 hrs using biotin labeled TEDGGKYPVIFKHGDDLRQDQLILQIISLMDK probe by mass-spectrometric analysis relative to control; format: cell-based
[12] = target: Ephrin type-B receptor 2 (Homo sapiens) (UniProt P29323); assay: Inhibition of EphB2 in human SKCO1 cells at 1 uM after 4 hrs using biotin labeled FLEDDTSDPTYTSALGGKIPIR probe by mass-spectrometric analysis relative to control; format: cell-based
[13] = test system: SW-620; assay: Antiproliferative activity against human SW620 cells harboring KRAS G12V mutant after 72 hrs by CellTiter-Glo assay; format: functional, cell-based; conditions: SW-620, 72 h
[14] = target: Tyrosine-protein kinase Fyn (Homo sapiens) (UniProt P06241); assay: Inhibition of FYN in human SKCO1 cells at 1 uM after 4 hrs using biotin labeled QGAKFPIKWTAPEAALYGR probe by mass-spectrometric analysis relative to control; format: cell-based
[15] = test system: SK-CO-1; assay: Antiproliferative activity against human SKCO1 cells harboring KRAS G12V mutant after 72 hrs by CellTiter-Glo assay; format: functional, cell-based; conditions: SK-CO-1, 72 h
[16] = target: Mitogen-activated protein kinase 14 (Homo sapiens) (UniProt Q16539); assay: Inhibition of p38a in human SKCO1 cells at 1 uM after 4 hrs using biotin labeled QELNKTIWEVPER probe by mass-spectrometric analysis relative to control; format: cell-based
Procedure, shortened: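 Live SK-CO-1 cells were treated at 1 μM for 4 h alongside DMSO controls, then lysed. Lysates were labelled with a lysine-reactive ATP or ADP-biotin probe, and probe-dependent peptide recovery was quantified by mass spectrometry. Inhibition (%) is relative to DMSO-treated cells.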

[17] = target: Mitogen-activated protein kinase 7 (Homo sapiens) (UniProt Q13164); assay: Inhibition of Erk5 in human SKCO1 cells at 1 uM after 4 hrs using biotin labeled DLKPSNLLVNENCELK probe by mass-spectrometric analysis relative to control; format: cell-based
[18] = target: Dual specificity mitogen-activated protein kinase kinase 1 (Homo sapiens) (UniProt Q02750); assay: Inhibition of MAP2K1 in human SKCO1 cells at 1 uM after 4 hrs using biotin labeled DVKPSNILVNSR probe by mass-spectrometric analysis relative to control; format: cell-based
Procedure, shortened: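 Live SK-CO-1 cells treated 4 h at 1 μM (DMSO control); cells lysed and lysates labeled with lysine-reactive ATP/ADP-biotin probe (KiNativ); probe-labeled kinase peptides quantified by mass spectrometry; inhibition expressed as percent reduction in probe-dependent recovery versus DMSO-treated cells.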

[19] = test system: PANC-1; assay: Antiproliferative activity against human PANC1 cells harboring KRAS G12D mutant after 72 hrs by CellTiter-Glo assay; format: functional, cell-based; conditions: PANC-1, 72 h

Chain of Mitogen-activated protein kinase 9 (Homo sapiens) (P45984 whole entry, looked up): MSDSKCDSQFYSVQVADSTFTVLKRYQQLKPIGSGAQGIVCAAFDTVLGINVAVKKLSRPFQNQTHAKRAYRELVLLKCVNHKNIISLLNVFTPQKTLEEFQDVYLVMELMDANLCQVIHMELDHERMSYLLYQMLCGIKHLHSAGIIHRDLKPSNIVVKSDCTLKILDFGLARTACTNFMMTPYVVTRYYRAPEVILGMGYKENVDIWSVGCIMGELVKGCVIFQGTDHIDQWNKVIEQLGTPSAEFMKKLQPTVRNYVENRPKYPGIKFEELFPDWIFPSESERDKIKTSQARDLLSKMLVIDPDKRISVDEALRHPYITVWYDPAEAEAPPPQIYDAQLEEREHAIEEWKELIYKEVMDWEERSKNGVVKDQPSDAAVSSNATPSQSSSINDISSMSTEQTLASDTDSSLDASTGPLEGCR
Chain of Mitogen-activated protein kinase 1 (Homo sapiens) (P28482 whole entry): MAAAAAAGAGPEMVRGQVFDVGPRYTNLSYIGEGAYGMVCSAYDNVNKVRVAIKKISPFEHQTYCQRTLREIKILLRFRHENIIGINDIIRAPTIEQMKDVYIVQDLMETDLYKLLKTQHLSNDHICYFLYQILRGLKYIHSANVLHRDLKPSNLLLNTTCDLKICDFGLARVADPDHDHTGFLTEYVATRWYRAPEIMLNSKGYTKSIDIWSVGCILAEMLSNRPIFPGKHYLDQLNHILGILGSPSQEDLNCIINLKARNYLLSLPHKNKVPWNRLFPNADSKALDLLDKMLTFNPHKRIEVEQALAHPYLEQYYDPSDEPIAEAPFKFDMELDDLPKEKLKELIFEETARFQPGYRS
Chain of Mitogen-activated protein kinase 7 (Homo sapiens) (Q13164 2-816 limits assumed): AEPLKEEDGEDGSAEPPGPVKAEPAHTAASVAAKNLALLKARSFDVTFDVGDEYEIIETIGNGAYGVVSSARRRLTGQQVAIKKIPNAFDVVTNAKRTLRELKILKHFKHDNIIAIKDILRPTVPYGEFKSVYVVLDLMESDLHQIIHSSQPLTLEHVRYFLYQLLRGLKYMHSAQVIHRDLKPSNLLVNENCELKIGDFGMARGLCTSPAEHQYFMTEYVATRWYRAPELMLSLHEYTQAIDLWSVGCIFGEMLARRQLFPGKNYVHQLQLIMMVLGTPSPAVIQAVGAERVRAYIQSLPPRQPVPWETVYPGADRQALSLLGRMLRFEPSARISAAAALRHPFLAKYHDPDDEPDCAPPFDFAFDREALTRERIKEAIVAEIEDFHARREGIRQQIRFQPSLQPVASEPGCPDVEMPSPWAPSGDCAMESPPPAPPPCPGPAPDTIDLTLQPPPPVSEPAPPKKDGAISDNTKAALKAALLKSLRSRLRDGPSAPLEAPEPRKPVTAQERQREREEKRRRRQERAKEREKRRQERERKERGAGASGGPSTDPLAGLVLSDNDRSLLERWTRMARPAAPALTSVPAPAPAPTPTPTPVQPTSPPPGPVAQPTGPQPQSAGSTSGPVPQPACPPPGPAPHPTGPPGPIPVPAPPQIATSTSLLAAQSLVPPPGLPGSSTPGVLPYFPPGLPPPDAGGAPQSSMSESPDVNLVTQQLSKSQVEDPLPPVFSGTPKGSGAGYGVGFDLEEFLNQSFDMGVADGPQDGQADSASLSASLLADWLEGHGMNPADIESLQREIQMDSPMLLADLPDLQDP
Chain of Tyrosine-protein kinase Lck (Homo sapiens) (P06239 2-509 limits assumed): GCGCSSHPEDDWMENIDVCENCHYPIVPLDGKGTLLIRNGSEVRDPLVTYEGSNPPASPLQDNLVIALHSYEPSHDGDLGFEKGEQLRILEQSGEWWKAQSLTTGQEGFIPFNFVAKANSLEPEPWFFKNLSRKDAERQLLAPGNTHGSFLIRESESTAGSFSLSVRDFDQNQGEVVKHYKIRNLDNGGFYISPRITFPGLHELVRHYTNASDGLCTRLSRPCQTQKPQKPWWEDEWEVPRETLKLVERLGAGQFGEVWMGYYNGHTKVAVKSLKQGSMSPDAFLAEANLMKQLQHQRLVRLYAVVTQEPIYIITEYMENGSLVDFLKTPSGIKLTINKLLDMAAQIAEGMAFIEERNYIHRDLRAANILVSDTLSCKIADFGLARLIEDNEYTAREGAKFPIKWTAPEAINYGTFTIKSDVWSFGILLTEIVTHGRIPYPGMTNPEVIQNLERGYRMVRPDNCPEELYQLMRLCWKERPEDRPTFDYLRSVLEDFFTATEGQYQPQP
Chain of Tyrosine-protein kinase Fyn (Homo sapiens) (P06241 2-537 limits assumed): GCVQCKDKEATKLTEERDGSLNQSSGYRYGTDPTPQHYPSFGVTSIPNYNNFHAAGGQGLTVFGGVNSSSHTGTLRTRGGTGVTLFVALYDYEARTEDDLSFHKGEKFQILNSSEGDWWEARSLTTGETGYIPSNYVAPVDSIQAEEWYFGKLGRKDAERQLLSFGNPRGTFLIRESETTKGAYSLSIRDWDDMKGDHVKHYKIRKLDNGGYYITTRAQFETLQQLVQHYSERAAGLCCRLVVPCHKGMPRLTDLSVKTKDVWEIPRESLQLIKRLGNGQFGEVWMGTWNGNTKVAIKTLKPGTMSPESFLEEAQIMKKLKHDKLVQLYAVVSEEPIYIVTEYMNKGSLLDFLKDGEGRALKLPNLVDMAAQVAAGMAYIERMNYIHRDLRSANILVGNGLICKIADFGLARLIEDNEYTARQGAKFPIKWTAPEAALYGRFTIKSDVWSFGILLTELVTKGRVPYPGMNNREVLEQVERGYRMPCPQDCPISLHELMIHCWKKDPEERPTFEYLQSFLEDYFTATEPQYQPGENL
Chain of Phosphatidylinositol 3-kinase catalytic subunit type 3 (Homo sapiens) (Q8NEB9 whole entry): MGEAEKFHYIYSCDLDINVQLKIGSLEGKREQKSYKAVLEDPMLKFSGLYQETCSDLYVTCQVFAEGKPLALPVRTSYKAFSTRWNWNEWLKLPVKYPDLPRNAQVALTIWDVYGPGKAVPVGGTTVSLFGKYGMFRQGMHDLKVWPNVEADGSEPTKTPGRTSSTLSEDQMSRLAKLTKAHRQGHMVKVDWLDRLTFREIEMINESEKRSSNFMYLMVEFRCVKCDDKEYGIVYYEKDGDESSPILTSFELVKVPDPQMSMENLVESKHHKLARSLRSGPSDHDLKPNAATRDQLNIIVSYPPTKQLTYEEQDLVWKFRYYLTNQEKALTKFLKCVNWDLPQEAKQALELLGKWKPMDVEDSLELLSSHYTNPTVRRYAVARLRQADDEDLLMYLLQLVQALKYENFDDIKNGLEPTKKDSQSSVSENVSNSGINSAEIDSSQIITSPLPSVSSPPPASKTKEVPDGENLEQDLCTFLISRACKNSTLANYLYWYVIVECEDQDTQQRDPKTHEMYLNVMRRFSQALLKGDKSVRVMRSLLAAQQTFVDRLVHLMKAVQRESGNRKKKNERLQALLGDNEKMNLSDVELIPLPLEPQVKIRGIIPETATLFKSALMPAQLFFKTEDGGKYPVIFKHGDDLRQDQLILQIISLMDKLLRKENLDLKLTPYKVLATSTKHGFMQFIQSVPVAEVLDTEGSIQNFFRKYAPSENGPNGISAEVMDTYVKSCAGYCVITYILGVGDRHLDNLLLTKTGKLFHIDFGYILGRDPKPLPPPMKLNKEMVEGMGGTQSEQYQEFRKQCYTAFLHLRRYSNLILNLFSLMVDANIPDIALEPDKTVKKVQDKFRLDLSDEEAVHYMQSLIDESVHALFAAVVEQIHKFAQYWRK
Chain of Ephrin type-B receptor 2 (Homo sapiens) (P29323 whole entry): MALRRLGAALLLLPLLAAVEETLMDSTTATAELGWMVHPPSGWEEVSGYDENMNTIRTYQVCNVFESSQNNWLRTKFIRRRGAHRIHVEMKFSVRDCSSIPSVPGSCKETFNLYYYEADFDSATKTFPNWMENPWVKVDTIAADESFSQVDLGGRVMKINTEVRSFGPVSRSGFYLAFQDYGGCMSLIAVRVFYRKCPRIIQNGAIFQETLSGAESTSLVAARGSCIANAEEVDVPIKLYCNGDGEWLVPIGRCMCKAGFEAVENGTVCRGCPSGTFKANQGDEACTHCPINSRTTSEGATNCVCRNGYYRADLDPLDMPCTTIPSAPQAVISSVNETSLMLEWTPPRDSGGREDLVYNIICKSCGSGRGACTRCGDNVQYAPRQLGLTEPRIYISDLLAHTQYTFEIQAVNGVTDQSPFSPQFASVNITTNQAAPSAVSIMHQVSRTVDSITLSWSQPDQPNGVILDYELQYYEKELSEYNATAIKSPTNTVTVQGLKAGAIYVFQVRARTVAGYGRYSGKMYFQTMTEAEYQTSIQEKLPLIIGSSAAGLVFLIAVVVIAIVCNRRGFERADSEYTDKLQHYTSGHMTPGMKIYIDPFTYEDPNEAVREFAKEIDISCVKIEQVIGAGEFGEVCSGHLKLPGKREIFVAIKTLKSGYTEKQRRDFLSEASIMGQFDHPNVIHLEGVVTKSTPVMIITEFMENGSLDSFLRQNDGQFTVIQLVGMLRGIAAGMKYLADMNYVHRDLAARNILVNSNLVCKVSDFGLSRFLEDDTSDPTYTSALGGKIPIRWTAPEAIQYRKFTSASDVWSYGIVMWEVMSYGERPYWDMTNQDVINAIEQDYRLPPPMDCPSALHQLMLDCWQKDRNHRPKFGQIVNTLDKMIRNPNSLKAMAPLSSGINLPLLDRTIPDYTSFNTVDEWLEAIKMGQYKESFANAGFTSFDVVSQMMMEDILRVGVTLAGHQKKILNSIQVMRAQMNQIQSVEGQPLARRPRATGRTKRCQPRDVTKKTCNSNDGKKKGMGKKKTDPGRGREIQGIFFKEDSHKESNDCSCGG
Chain of Dual specificity mitogen-activated protein kinase kinase 1 (Homo sapiens) (Q02750 whole entry): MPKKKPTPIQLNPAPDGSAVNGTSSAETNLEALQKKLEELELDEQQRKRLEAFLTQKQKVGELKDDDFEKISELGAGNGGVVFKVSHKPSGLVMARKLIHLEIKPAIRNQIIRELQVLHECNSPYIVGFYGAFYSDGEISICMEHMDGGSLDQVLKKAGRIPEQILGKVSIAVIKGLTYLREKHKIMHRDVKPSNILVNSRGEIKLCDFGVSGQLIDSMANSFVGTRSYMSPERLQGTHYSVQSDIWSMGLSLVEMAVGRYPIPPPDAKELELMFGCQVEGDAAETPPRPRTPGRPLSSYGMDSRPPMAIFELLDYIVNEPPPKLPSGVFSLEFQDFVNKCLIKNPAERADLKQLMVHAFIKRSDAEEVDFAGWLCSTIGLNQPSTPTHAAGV

In the case of C=CC(=O)Nc1ccccc1Nc1nc(Nc2ccc(N3CCN(C)CC3)cc2)ncc1Cl, the inhibition [1] is reported as “Active”, the inhibition [2] is reported as “Active” and the inhibition [3] is reported as “Active”. The inhibition [4] was 42.6%, the inhibition [5] was 70% and the Activity [6] was “Active”. The Activity [7] was “Active”, the inhibition [8] was “Active” and the inhibition [9] was 0%. For the same compound, the inhibition [10] was -1.2% and the inhibition [11] was 21.1%.

COc1cc(O)c2c(c1)/C=C/C[C@H](O)[C@H](O)C(=O)/C=C\C[C@H](C)OC2=O was tested, and the inhibition [1] was “Active”, the inhibition [2] was “Active” and the inhibition [12] was 24.2%. The IC50 [13] was 2540 nM, the inhibition [3] was “Active” and the inhibition [14] was 8.5%. For the same compound, the IC50 [15] was 250 nM, the inhibition [16] was 10.2% and the inhibition [8] was “Active”. The inhibition [17] was 12.4%, the inhibition [18] was 95% and the IC50 [19] was 2500 nM. It also gave an inhibition [11] of 15.1%.

With C=CC(=O)Nc1ccccc1Oc1nc(Nc2cnn(CCOC)c2)ncc1Cl the inhibition [12] was 13.7%, the IC50 [13] was 506 nM and the inhibition [14] was -0.9%. It also gave an IC50 [15] of 318 nM, an inhibition [4] of 55.7% and an inhibition [5] of 0.8%. For the same compound, the inhibition [16] was 12.7%, the Activity [6] was “Active” and the Activity [7] was “Active”. For the same compound, the inhibition [17] was 11.6%, the inhibition [18] was 7.9% and the IC50 [19] was 5610 nM. For the same compound, the inhibition [9] was -2.7% and the inhibition [10] was -0.4%.
